Measurements taken from ChEMBL document CHEMBL4619800, “β-Hydroxy- and β-Aminophosphonate Acyclonucleosides as Potent Inhibitors of Plasmodium falciparum Growth” (J Med Chem, 2020).
The source made the active and inactive calls. No cut-off for these calls is given here.

Assays:
Plasmodium falciparum [1] = experiment: Antiplasmodial activity against Plasmodium falciparum 3D7 infected in erythrocytes assessed as reduction in [3H]hypoxanthine incorporation preincubated for 48 hrs followed by [3H]hypoxanthine addition and measured after 18 hrs by topcount scintillation counting analysis; format: functional, organism-based
How it was run: (§1)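 Modified Desjardins test. Infected erythrocytes at 1.5% final hematocrit and 0.6% parasitemia, in HEPES-buffered RPMI 1640 with 10% AB human serum and a range of compound concentrations, for 48 h. Then [³H]hypoxanthine (0.5 μCi/well) added for 18 h. Freeze-thaw lysis, filter harvest, scintillation counting, uninfected-erythrocyte background subtracted. IC50 from sigmoidal variable-slope regression. Mean of ≥3 independent experiments in duplicate.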

[2] = Toxicity in human K562 cells assessed as effect on cell growth measured after 24 hrs by [3H]thymidine incorporation based assay
How it was run: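 K562 cells seeded at 8000 per well in RPMI 1640 with 10% FCS. Incubated 24 h at 37 °C, 5% CO₂ with a range of compound concentrations. Then 0.5 μCi [³H]thymidine added for 6 h. Freeze-thaw, harvest of macromolecules and scintillation counting, with medium-only background subtracted.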

Plasmodium berghei [3] = experiment: Antiplasmodial activity against Plasmodium berghei ANKA infected in ip dosed Swiss NMRI mouse assessed as reduction in parasitemia administered once daily for 4 days measured 24 hrs post-last dose by Giemsa-staining based assay; format: functional
How it was run: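 Female Swiss NMRI mice infected on day 0 by IV injection of 10⁷ P. berghei ANKA-infected erythrocytes. Dosed ip once daily for 4 days from day 1, 3 mice per group. Test doses 0–30 mg/kg in 0.9% NaCl; artesunate 0–27 mg/kg in DMSO. Controls received vehicle. Parasitemia counted on day 5 from Giemsa-stained smears, and ED50 taken as the dose giving 50% parasitemia reduction.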

Plasmodium falciparum [4] = experiment: Antiplasmodial activity against chloroquine-resistant Plasmodium falciparum FcM29 infected in erythrocytes assessed as reduction in [3H]hypoxanthine incorporation preincubated for 48 hrs followed by [3H]hypoxanthine addition and measured after 18 hrs by topcount scintillation counting analysis; format: functional, organism-based; how it was run: as §1
Plasmodium falciparum [5] = experiment: (§2) Antiplasmodial activity against synchronized ring stage Plasmodium falciparum 3D7 infected in erythrocytes assessed as effect on parasite development by measuring late schizont stage parasitemia at 2 uM supplemented with fresh medium containing compound every 24 hrs measured at 48 hrs by Giemsa/Diff-quick staining based fluorescence microscopic analysis (reference value: 0.4%); format: functional
How it was run: (§3)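 Tightly synchronized ring-stage culture at 2.5% hematocrit and 1–2% parasitemia, treated or not with 2 μM for 69 h, with drug-containing medium renewed every 24 h. Thin smears taken every 6 h, methanol-fixed and stained with Diff-Quick (pH 7.2). Parasitemia scored by parasite stage, and morphology examined.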

Plasmodium berghei [6] = experiment: Antiplasmodial activity against Plasmodium berghei ANKA infected in Swiss NMRI mouse assessed as parasitemia at 30 mg/kg, ip administered once daily for 4 days measured on day 11 by Giemsa-staining based assay relative to control; format: functional
How it was run: (§4)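 Female Swiss NMRI mice infected on day 0 by IV caudal-vein injection of 10⁷ P. berghei ANKA-infected erythrocytes (clone 2.34). Compound given ip in 0.9% NaCl, 100 μL per mouse, 3 mice per group. Either one daily dose for 4 consecutive days from day 1, or a single dose on day 1. Parasitemia counted on Giemsa-stained thin smears and followed for 30 days. Controls received vehicle only.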

Plasmodium falciparum [7] = experiment: (§5) Antiplasmodial activity against segmented schizont stage Plasmodium falciparum 3D7 infected in erythrocytes assessed as effect on merozoite DNA content at 2 uM supplemented with fresh medium containing compound every 24 hrs measured at 45 hrs by Hoechst staining based immunofluorescence microscopic analysis; format: functional, organism-based
How it was run: (§6)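 Tightly synchronized ring-stage culture at 2.5% hematocrit and 1–2% parasitemia, treated or not with 2 μM; drug-containing medium changed every 24 h. At 45 h (segmented schizonts), smears fixed in 4% formaldehyde/PBS, glycine-quenched, Triton X-100-permeabilized and BSA-blocked. Stained with α-mTIP and α-MSP1 antibodies, then secondaries, with Hoechst labelling nuclei.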

[8] = Selectivity index, ratio of IC50 for human K562 cells to IC50 for antiplasmodial activity against Plasmodium falciparum 3D7 infected in erythrocytes; format: toxicity, cell-based; settings: K562 cells versus Plasmodium falciparum 3D7 in erythrocytes, read-out: Ratio IC50
Plasmodium falciparum [9] = experiment: as §2, with “ring” for “late schizont”, “uM” for “uM supplemented with fresh medium containing compound every 24 hrs”, “immediately” for “at 48 hrs”, “2.1%)” for “0.4%)”; format: functional; how it was run: as §3
Plasmodium berghei [10] = experiment: Antiplasmodial activity against Plasmodium berghei ANKA infected in Swiss NMRI mouse assessed as parasitemia at 30 mg/kg, ip administered once daily for 4 days measured on day 14 by Giemsa-staining based assay relative to control; format: functional; how it was run: as §4
Plasmodium falciparum [11] = experiment: as §2, with “ring” for “late schizont”, “69” for “48”, “11.1%)” for “0.4%)”; format: functional; how it was run: as §3
Plasmodium berghei [12] = experiment: Antiplasmodial activity against Plasmodium berghei ANKA infected in po dosed Swiss NMRI mouse assessed as reduction in parasitemia administered once daily for 4 days measured 24 hrs post-last dose by Giemsa-staining based assay; format: functional
How it was run: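 Female Swiss NMRI mice infected on day 0 by IV injection of 10⁷ P. berghei ANKA-infected erythrocytes. Oral dosing in water (100 μL, 3 mice per group) at 0, 1, 3, 10 and 30 mg/kg, once daily for 4 days from day 1. Water-only controls. Day-5 parasitemia counted on Giemsa-stained thin smears, and ED50 derived as the dose reducing parasitemia by 50%.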

Plasmodium falciparum [13] = experiment: as §5, with “development” for “DNA content”; format: functional, organism-based; how it was run: as §6
Plasmodium falciparum [14] = experiment: as §2, with “ring” for “late schizont”, “measured after” for “supplemented with fresh medium containing compound every”, “24” for “24 hrs measured at 48”, “2.1%)” for “0.4%)”; format: functional; how it was run: as §3
Plasmodium berghei [15] = experiment: Antiplasmodial activity against Plasmodium berghei ANKA infected in Swiss NMRI mouse assessed as reduction in parasitemia at 30 mg/kg, ip administered as single dose by Giemsa-staining based assay relative to control; format: functional; design: scale not given: the % may be the effect or the level left; how it was run: as §4
Plasmodium falciparum [16] = experiment: as §2, with “42” for “48”, “1.9%)” for “0.4%)”; format: functional; how it was run: as §3
Plasmodium falciparum [17] = experiment: Antiplasmodial activity against chloroquine-resistant Plasmodium falciparum W2 infected in erythrocytes assessed as reduction in [3H]hypoxanthine incorporation preincubated for 48 hrs followed by [3H]hypoxanthine addition and measured after 18 hrs by topcount scintillation counting analysis; format: functional, organism-based; how it was run: as §1
Plasmodium falciparum [18] = experiment: as §2, with “ring” for “late schizont”, “9.9%)” for “0.4%)”; format: functional; how it was run: as §3
Plasmodium falciparum [19] = experiment: as §2, with “early” for “late”, “39” for “48”, “2.1%)” for “0.4%)”; format: functional; how it was run: as §3

SMILES	IC50 (Plasmodium falciparum [1])	IC50 at 24 h [2]	selectivity ratio [8]	other results
Nc1ncnc2c1ncn2C[C@@H](O)CP(=O)(O)O	> 1000 µM	> 1000 µM		
Nc1nc2c(ncn2CC[C@@H](O)CP(=O)([O-])[O-])c(=O)[nH]1.[Na+].[Na+]	0.074 µM	> 1000 µM	> 1350	ED50 (Plasmodium berghei [3]): 0.56 mg/kg; IC50 (Plasmodium falciparum [4]): 0.03 µM; Activity (Plasmodium falciparum [5]): 1.3%; Activity (Plasmodium berghei [6]): 6.9 - 16.7%; Activity (Plasmodium falciparum [7]): inactive; Activity (Plasmodium falciparum [9]): 2.1%; Activity (Plasmodium berghei [10]): 1.7%; Activity (Plasmodium falciparum [11]): 0%; ED50 (Plasmodium berghei [12]): 30 mg/kg; Activity (Plasmodium falciparum [13]): inactive; Activity (Plasmodium falciparum [14]): 2.1%; Activity (Plasmodium berghei [15]): 95%; Activity (Plasmodium falciparum [16]): 1.7%; IC50 (Plasmodium falciparum [17]): 0.045 µM; Activity (Plasmodium falciparum [18]): 0.6%; Activity (Plasmodium falciparum [19]): 2.1%
Nc1nc(F)nc2c1ncn2CC[C@@H](O)CP(=O)(O)O	26.3 µM	> 1000 µM	> 38	
Nc1nc(O)c2ncn(CC[C@@H](N)CP(=O)(O)O)c2n1	> 100 µM	> 1000 µM		
Nc1nc(N)c2ncn(CC[C@H](N)CP(=O)(O)O)c2n1	> 100 µM	> 1000 µM		
Nc1ncc2ncn(CC[C@@H](O)CP(=O)(O)O)c2n1	67 µM	> 1000 µM	> 16	
Nc1nc(N)c2ncn(CC[C@@H](N)CP(=O)(O)O)c2n1	> 100 µM	> 1000 µM		
Nc1nc(O)c2ncn(CC[C@H](N)CP(=O)(O)O)c2n1	> 100 µM	> 1000 µM		
C[C@H]1[C@H](OC(=O)CCC(=O)O)O[C@@H]2O[C@@]3(C)CC[C@H]4[C@H](C)CC[C@@H]1[C@@]24OO3 [ARTESUNATE]				ED50 (Plasmodium berghei [3]): 0.1 mg/kg
Nc1nc(N)c2ncn(CC[C@H](O)CP(=O)(O)O)c2n1	> 1000 µM	> 1000 µM		
Nc1ncnc2c1ncn2CC[C@H](O)CP(=O)(O)O	> 1000 µM	> 1000 µM		
CCN(CC)CCCC(C)Nc1ccnc2cc(Cl)ccc12 (stereo not drawn) [CHLOROQUINE]		25.3 µM		
Nc1ncnc2c1ncn2CC[C@@H](O)CP(=O)(O)O	> 1000 µM	> 1000 µM		
Nc1nc(N)c2ncn(CC[C@@H](O)CP(=O)(O)O)c2n1	48 µM	> 1000 µM	> 21	
Nc1nc2c(ncn2C[C@@H](O)CP(=O)(O)O)c(=O)[nH]1	> 1000 µM	> 1000 µM		
Nc1nc(N)c2ncn(C[C@@H](O)CP(=O)(O)O)c2n1	327 µM	> 1000 µM	> 2.6	
O=c1[nH]c(=O)c2ncn(CC[C@@H](O)CP(=O)(O)O)c2[nH]1	590 µM	> 1000 µM		
Nc1nc(N)c2ncn(C[C@H](O)CP(=O)(O)O)c2n1	510 µM	> 1000 µM	> 2	
O=c1[nH]c(=O)c2ncn(CC[C@H](O)CP(=O)(O)O)c2[nH]1	910 µM	> 1000 µM	> 1	
Nc1nc(O)c2ncn(CCCCP(=O)(O)O)c2n1	74 µM	> 1000 µM	> 17	
Nc1nc2c(ncn2CC[C@H](O)CP(=O)(O)O)c(=O)[nH]1	6.1 µM	> 1000 µM	164	IC50 (Plasmodium falciparum [4]): 4.5 µM; IC50 (Plasmodium falciparum [17]): 5.6 µM
Nc1nc(O)c2ncn(CC/C=C\P(=O)(O)O)c2n1	> 100 µM	> 1000 µM		
Nc1nc2c(ncn2C[C@H](O)CP(=O)(O)O)c(=O)[nH]1	595 µM	> 1000 µM	> 1.7	
O=c1[nH]cnc2c1ncn2CC[C@@H](O)CP(=O)(O)O	> 1000 µM	> 1000 µM		
Nc1ncnc2c1ncn2C[C@H](O)CP(=O)(O)O	> 1000 µM	> 1000 µM		
O=c1[nH]cnc2c1ncn2CC[C@H](O)CP(=O)(O)O	> 1000 µM	> 1000 µM		
